# Experiments:
# [1] = Mouse pharmacokinetic study; format: in vivo, mice
# OVCAR3 cells proteome = experiment: Multiplexed quantitative mass-spectrometry-based proteomics in OVCAR3 cells; format: cell-based, human; details: OVCAR3, 0.1 μM, 6 h
# How it was run: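 OVCAR3 cells in triplicate plates adhered 24 h, then received 0.1 μM test compound or DMSO for 6 h. Lysis was in 2% SDS buffer, followed by 5 mM DTT (37 °C, 1 h) and 15 mM iodoacetamide. Lys-C then trypsin (each 1:75) digested the samples. 150 μg per sample was TMT18-labelled, fractionated at pH 8, and quantified by SPS-MS3 on an Orbitrap. Target-decoy SEQUEST search; peptides with TMT sum >200 and isolation specificity >0.7 kept.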
# OVCAR3 cells = experiment: CellTiter-Glo proliferation assay, OVCAR3; format: cell-based; details: OVCAR3, 72h
# How it was run: (§1)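 Cells were grown in RPMI 1640 with 10% heat-inactivated FBS and penicillin/streptomycin at 37 °C and 5% CO2, and tested mycoplasma-negative. They were seeded at 10^4/ml and treated in triplicate. Compounds were dispensed by robot from 10 mM or 1 mM stocks, with DMSO equalised across wells. A non-degrading analogue and the parent inhibitor served as controls. After 72 h, CellTiter-Glo was added for 10–15 min at room temperature and luminescence was read.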
# [2] = test system: CDK1, 2, 4, 5, 6, 8 and 9; experiment: Western blotting analysis of other CDKs in Jurkat cells; format: cell-based, human; details: 0.1 to 0.5 μM, 6 hours
# How it was run: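 Jurkat cells were exposed to test compound at 0.1–0.5 μM for 6 h. Lysis was in ice-cold RIPA (pH 7.4) with protease and phosphatase inhibitors, with BCA protein quantitation. Samples were boiled 10 min at 95 °C, run on 4–20% SDS-PAGE, and transferred to nitrocellulose. Primary antibodies were applied overnight at 4 °C, then IRDye secondaries for 1 h at room temperature, with infrared detection.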
# CDK7 [3] = molecular target: T1, CDK7 (Homo sapiens, UniProt P50613); experiment: Immunoblot analysis of CDK7 degradation in different cell lines; format: cell-based; details: 6 h
# How it was run: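 Cell lines grown in RPMI 1640/10% FBS were exposed to test compound for 6 h. Lysis was in ice-cold RIPA (pH 7.4) with protease/phosphatase inhibitors, with BCA-equalised loading. Proteins were run on 4–20% SDS-PAGE and transferred to nitrocellulose. Blots were probed overnight at 4 °C with anti-CDK7 1:1000 and β-actin 1:5000, then with IRDye secondaries for 1 h at room temperature, and scanned by infrared imaging.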
# [4] = Tolerability during mouse PK study; format: in vivo; details: mice
# CDK7 [5] = molecular target: T1, CDK7; experiment: Immunoblot analysis of CDK7 degradation in Jurkat cells; format: cell-based
# How it was run: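 Jurkat cells received test compound at 0.1 or 1 μM for 16 h, 0.1 μM for 0.5–24 h, or a concentration series for 6 h. Other arms were pretreated 2 h with MG132, MLN-4924, parent CDK7 inhibitor or VHL ligand, or used VHL-knockout Jurkat (6 h). Blots: RIPA lysis, 4–20% SDS-PAGE, nitrocellulose, anti-CDK7 1:1000, β-actin 1:5000, IRDye secondaries. Mean ± SEM of three biological replicates.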
# MAT1 = experiment: Western blotting analysis of MAT1 in OVCAR3 and Jurkat cells; format: cell-based; details: Western blot, 6 h
# How it was run: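 OVCAR3 and Jurkat cells were exposed to test compound for 6 h. RIPA lysates were BCA-equalised, resolved on 4–20% SDS-PAGE, and transferred to nitrocellulose. Blots were probed overnight at 4 °C for MAT1, Cyclin H and CDK7 (each 1:1000) plus β-actin (1:5000), then with IRDye secondaries for 1 h at room temperature, and imaged by infrared scanning.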
# LONRF2 = experiment: Western blot of LONRF2; format: cell-based; details: 0.1 to 5 μM
# How it was run: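 Immunoblot with anti-LONRF2 1:1000 overnight at 4 °C and β-actin 1:5000 as loading control. RIPA lysates with protease/phosphatase inhibitors were BCA-equalised, run on 4–20% SDS-PAGE, and transferred to nitrocellulose. IRDye secondaries were applied for 1 h at room temperature, followed by infrared scanning.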
# A549 cells = experiment: CellTiter-Glo proliferation assay, A549; format: cell-based; details: A549, 72h
# How it was run: as §1
# SUDHL5 cells = experiment: CellTiter-Glo proliferation assay, SUDHL5; format: cell-based; details: SUDHL5, 72h
# How it was run: as §1
# Molt4 cells = experiment: CellTiter-Glo proliferation assay, Molt4; format: cell-based; details: Molt4, 72h
# How it was run: as §1
# CDK7/Cyclin H/MNAT1 = CDK7/Cyclin H/MNAT1 (Homo sapiens, UniProt P50613); experiment: Adapta Eu kinase assay; format: biochemical
# How it was run: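 CDK7/Cyclin H/MNAT1 complex tested by an outside contract service in Adapta Eu format, with ATP at its Km concentration.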
# Jurkat cells = experiment: CellTiter-Glo proliferation assay, Jurkat; format: cell-based, human; details: 72h
# How it was run: as §1
# [6] = Jurkat cells, 0.1 μM or 1 μM, 16 h, Western blot
# T1 sequence (P50613 2-346 limits assumed): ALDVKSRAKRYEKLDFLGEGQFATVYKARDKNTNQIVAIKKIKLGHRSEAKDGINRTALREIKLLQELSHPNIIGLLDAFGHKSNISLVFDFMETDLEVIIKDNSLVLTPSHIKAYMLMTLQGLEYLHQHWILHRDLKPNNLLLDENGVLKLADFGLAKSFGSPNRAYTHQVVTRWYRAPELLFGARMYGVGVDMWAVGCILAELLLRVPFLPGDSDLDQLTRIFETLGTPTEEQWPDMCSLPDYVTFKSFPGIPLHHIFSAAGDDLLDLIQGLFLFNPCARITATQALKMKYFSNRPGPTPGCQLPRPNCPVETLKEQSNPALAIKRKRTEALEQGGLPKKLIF
# T1 sequence (P51946 whole entry partner): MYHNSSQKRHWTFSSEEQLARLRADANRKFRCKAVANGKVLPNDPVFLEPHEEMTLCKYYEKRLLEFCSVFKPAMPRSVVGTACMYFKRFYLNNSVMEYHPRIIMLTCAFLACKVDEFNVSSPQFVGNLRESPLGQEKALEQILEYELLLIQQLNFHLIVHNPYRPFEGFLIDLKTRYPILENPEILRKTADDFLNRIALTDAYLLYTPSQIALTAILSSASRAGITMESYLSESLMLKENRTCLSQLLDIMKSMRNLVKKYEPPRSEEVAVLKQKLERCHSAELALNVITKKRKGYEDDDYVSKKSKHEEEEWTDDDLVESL
# T1 sequence (P51948 whole entry partner): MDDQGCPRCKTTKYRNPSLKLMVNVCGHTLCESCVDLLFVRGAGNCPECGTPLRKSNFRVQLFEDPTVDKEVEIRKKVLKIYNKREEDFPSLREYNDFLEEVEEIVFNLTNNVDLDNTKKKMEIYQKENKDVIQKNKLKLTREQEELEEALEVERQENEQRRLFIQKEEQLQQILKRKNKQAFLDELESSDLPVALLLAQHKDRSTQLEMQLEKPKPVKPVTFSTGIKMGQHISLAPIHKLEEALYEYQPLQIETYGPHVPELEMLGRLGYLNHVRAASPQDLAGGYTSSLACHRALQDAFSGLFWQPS
# Sequence of CDK7/Cyclin H/MNAT1 (P50613 whole entry): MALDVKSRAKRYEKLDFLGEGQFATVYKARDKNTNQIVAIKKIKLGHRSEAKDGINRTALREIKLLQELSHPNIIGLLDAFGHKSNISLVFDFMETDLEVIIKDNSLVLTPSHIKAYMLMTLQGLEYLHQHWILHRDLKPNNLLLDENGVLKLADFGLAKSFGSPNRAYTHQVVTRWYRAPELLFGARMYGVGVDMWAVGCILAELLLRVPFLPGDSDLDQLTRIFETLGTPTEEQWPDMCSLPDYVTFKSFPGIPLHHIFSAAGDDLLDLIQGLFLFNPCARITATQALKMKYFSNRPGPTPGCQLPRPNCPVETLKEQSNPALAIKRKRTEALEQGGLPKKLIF
# Sequence of CDK7/Cyclin H/MNAT1 (P51946 whole entry partner): as the sequence (P51946 whole entry partner) above
# Sequence of CDK7/Cyclin H/MNAT1 (P51948 whole entry partner): as the sequence (P51948 whole entry partner) above
compound,measurement,setting,value
"Cc1ncsc1-c1ccc([C@H](C)NC(=O)[C@@H]2C[C@@H](O)CN2C(=O)[C@@H](NC(=O)CCCC#Cc2ccc(C(=O)Nc3n[nH]c4c3CN(C(=O)N[C@H](CN(C)C)c3ccccc3)C4(C)C)cc2)C(C)(C)C)cc1 [Compound 17, N-((S)-2-(dimethylamino)-1-phenylethyl)-3-(4-(6-(((S)-1-((2S,4R)-4-hydroxy-2-(((S)-1-(4-(4-methylthiazol-5-yl)phenyl)ethyl)carbamoyl)pyrrolidin-1-yl)-3,3-dimethyl-1-oxobutan-2-yl)amino)-6-oxohex-1-yn-1-yl)benzamido)-6,6-dimethyl-4,6-dihydropyrrolo[3,4-c]pyrazole-5(1H)-carboxamide]",concentration at 6 h,"[1]; male, CD1, mouse, plasma, ip, 10 mg/kg",1490 nM
same,clearance,"[1]; mice, IV 3 mg/kg and IP 10 mg/kg",low clearance
same,maximum plasma concentration,"[1]; mice, single IP injection, 10 mg/kg",3.39 µM
same,CDK7 abundance (proteomics),OVCAR3 cells proteome,significantly downregulated
same,Cyclin H abundance (proteomics),OVCAR3 cells proteome,significantly downregulated
same,number of significantly changed proteins,"OVCAR3 cells proteome; 6538 proteins identified, 1.75-fold cutoff, p-value < 0.001, vs DMSO",only three significantly changed proteins were identified
same,antiproliferative effect (in words),OVCAR3 cells,efficacies comparable to its parental compound YKL-5–167
same,protein levels of other CDK family members,[2],barely affected the protein levels
same,CDK7 degradation,CDK7 [3]; A549 lung adenocarcinoma cell line,Robust degradation
same,CDK7 degradation,CDK7 [3]; Molt4 T lymphoblast cell line,Robust degradation
same,CDK7 degradation,CDK7 [3]; OVCAR3 ovarian adenocarcinoma cell line,Robust degradation
same,CDK7 degradation,CDK7 [3]; SUDHL5 B-cell lymphoma cell line,Robust degradation
same,clinical signs,[4]; during the PK study,no clinical signs were observed
same,tolerability,[4]; single dose IV 3 mg/kg or IP 10 mg/kg,well tolerated
same,CDK7 degradation (in words),CDK7 [5]; [6],most effective degrader for CDK7
same,reduction in CDK7 protein,CDK7 [5]; [6],up to 95%
same,time at which degradation of CDK7 was observable,"CDK7 [5]; Jurkat cells, 0.1 μM, time course up to 24 hours",≤ 0.5 h
same,CDK7 degradation after pretreatment with MG132 or MLN-4924,"CDK7 [5]; Jurkat cells, 2 h pretreatment, then 17 for 6 h",rescued CDK7 degradation
same,hook effect,"CDK7 [5]; Jurkat cells, 6 h, up to 5 μM",no hook effect was observed
same,"CDK7 degradation, concentration dependence","CDK7 [5]; Jurkat cells, different concentrations, 6 h",efficiently induced CDK7 degradation in a dose-dependent manner
same,CDK7 degradation in cells lacking VHL,"CDK7 [5]; VHL-knockout Jurkat cells vs wild-type, 6 h",completely abrogated
same,MAT1 protein level,MAT1,dose-dependent downregulation
same,LONRF2 degradation,LONRF2,did not observed LONRF2 degradation
"Cc1ncsc1-c1ccc([C@H](C)NC(=O)[C@@H]2C[C@H](O)CN2C(=O)[C@@H](NC(=O)CCCC#Cc2ccc(C(=O)Nc3n[nH]c4c3CN(C(=O)N[C@H](CN(C)C)c3ccccc3)C4(C)C)cc2)C(C)(C)C)cc1 [Compound 17-Neg, N-((S)-2-(dimethylamino)-1-phenylethyl)-3-(4-(6-(((S)-1-((2S,4S)-4-hydroxy-2-(((S)-1-(4-(4-methylthiazol-5-yl)phenyl)ethyl)carbamoyl)pyrrolidin-1-yl)-3,3-dimethyl-1-oxobutan-2-yl)amino)-6-oxohex-1-yn-1-yl)benzamido)-6,6-dimethyl-4,6-dihydropyrrolo[3,4-c]pyrazole-5(1H)-carboxamide]",antiproliferative effect (in words),OVCAR3 cells,much weaker antiproliferative effect
same,antiproliferative effect (in words),A549 cells,much weaker antiproliferative effect
same,antiproliferative effect (in words),SUDHL5 cells,much weaker antiproliferative effect
same,antiproliferative effect (in words),Molt4 cells,much weaker antiproliferative effect
same,level of CDK7 protein,"CDK7 [5]; Jurkat cells, 6 h, negative control",fails to reduce the level of CDK7 protein
same,IC50,CDK7/Cyclin H/MNAT1,21.1 nM
same,anti-proliferative effect (in words),Jurkat cells,much weaker anti-proliferative effect
